Measurements as given in ChEMBL document CHEMBL4251623, “Synthesis and evaluation of 2-(3-arylureido)pyridines and 2-(3-arylureido)pyrazines as potential modulators of Aβ-induced mitochondrial dysfunction in Alzheimer's disease” (Eur J Med Chem, 2018).

Assays:
Mus musculus [1] = species on record: Mus musculus; assay: Inhibition of amyloid beta (1 to 42)-induced mPTP opening in mouse HT22 cells assessed as neuroprotective activity against amyloid beta (1 to 42)-induced toxicity at 5 uM measured after 24 hrs by MTT assay relative to control; type: cell-based
In short: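 HT-22 cells (5000/well) were pretreated with compound for 10 min, then Aβ1-42 was added, both at 5 µM, for 24 h at 37 °C. Viability was read by MTT (2 h; acidic Triton/isopropanol solubilization; A570). Aβ-treated viability was set to 0 and vehicle to 100% protection; mean of duplicates.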

HT-22 = assay: Toxicity in mouse HT22 cells assessed as ATP production level at 5 uM after 7 hrs by luciferase based assay relative to control; type: cell-based; details: ht-22, 7 h
In short: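 HT-22 cells (10,000/well, seeded the day before; DMEM, 10% FBS, 37 °C, 5% CO2) were exposed to compound (5 µM per footnote) without Aβ for 7 h at 37 °C. Cells were lysed in 1% Triton X-100/TBST, equal protein (BCA) was taken, and ATP was measured with a luciferase kit. Result is % ATP production relative to vehicle; mean of duplicates.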

Mus musculus [2] = species on record: Mus musculus; assay: Inhibition of amyloid beta (1 to 42)-induced mPTP opening in mouse HT22 cells assessed as reduction in mitochondrial membrane potential loss by measuring green to red fluorescence ratio at 5 uM preincubated for 10 mins followed by amyloid beta (1 to 42) addition and measured every 1 hr for 3 hrs by JC1 staining based fluorescence assay relative to control; type: cell-based; set-up: scale not given: the % may be the effect or the level left
In short: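 HT-22 cells (30,000/well) were seeded one day before and loaded with 7.5 µM final JC-1 in phenol red-free Opti-MEM for 1 h 15 min at 37 °C, then washed with PBS. Compound (5 µM) was added for 10 min at 37 °C, then Aβ1-42 (5 µM). Red (ex/em 530/580 nm) and green (485/530 nm) fluorescence were read hourly for 3 h. Green/red ratio was expressed versus Aβ alone (100%), as mean of duplicates.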

[3] = Cytotoxicity against mouse HT22 cells assessed as cell viability at 5 uM after 24 hrs by MTT assay relative to control; type: cell-based, HT-22; details: read-out: Activity
In short: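 HT-22 cells (5000/well) got compound at 5 µM for 24 h at 37 °C. MTT was added for 2 h, then solubilizer (10% Triton X-100 in isopropanol, 0.1 M HCl) for 1 h at room temperature. Absorbance was read at 570 nm, vehicle-subtracted, and expressed as % viability; mean of duplicates.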

Mus musculus [4] = species on record: Mus musculus; assay: Inhibition of amyloid beta (1 to 42)-induced mPTP opening in mouse HT22 cells assessed as protection against amyloid beta (1 to 42)-induced deterioration of ATP production by measuring ATP recovery at 5 uM preincubated for 10 mins followed by amyloid beta (1 to 42) addition and measured after 7 hrs relative to control; type: cell-based; set-up: scale not given: the % may be the effect or the level left
In short: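 HT-22 cells (10,000/well, seeded the day before) got compound for 10 min at 37 °C, then Aβ1-42; per footnote, both were at 5 µM. After 7 h at 37 °C, cells were washed, lysed in 1% Triton X-100/TBST and protein-normalized by BCA. ATP was measured with a luciferase kit. Aβ-injured level was set to 0 and vehicle to 100% recovery; mean of duplicates.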

| Structure (SMILES) | Activity (Mus musculus [2]) [%] | further results |
| --- | --- | --- |
| O=C(Nc1ccccc1F)Nc1ncccc1OCc1cccc(Cl)c1 | 11 | percent protection against Aβ1-42 toxicity (Mus musculus [1]): 67%; Activity (HT-22): 104%; viability at 24 h, 5 µM [3]: 115%; Activity (Mus musculus [4]): 43% |
| O=C(Nc1cccc(Cl)c1)Nc1ncccc1OCc1cccc(Cl)c1 | 55 | – |
| O=C(Nc1cccc(F)c1)Nc1nccnc1OCc1ccccc1 | 111 | – |
| O=C(Nc1ccccc1F)Nc1ncccc1OCc1ccccc1Cl | 38 | – |
| O=C(Nc1ccc(Cl)c(Cl)c1)Nc1ncccc1OCc1ccccc1 | 19 | – |
| O=C(Nc1ccc(Cl)c(Cl)c1)Nc1ncccc1OCc1ccccc1Cl | 36 | Activity (HT-22): 123%; viability at 24 h, 5 µM [3]: 60% |
| Cc1ccc(NC(=O)Nc2ncccc2OCc2ccccc2Cl)cc1 | 22 | – |
| O=C(NCc1ccccc1)Nc1nccnc1OCc1cccc(F)c1 | 69 | – |
| Cc1ccc(NC(=O)Nc2ncccc2OCc2cccc(F)c2)cc1 | 22 | – |
| O=C(Nc1ccccc1F)Nc1nccnc1OCc1ccccc1 | 123 | – |
| NC(=O)CN1CCCC1=O [PIRACETAM] | – | percent protection against Aβ1-42 toxicity (Mus musculus [1]): 29%; Activity (HT-22): 88%; Activity (Mus musculus [4]): 127% |
| O=C(Nc1ccccc1F)Nc1ncccc1OCc1ccc(Cl)cc1 | 27 | – |
| O=C(Nc1ccccc1)Nc1ncccc1OCc1ccccc1Cl | 80 | – |
| O=C(NCc1ccccc1)Nc1ncccc1OCc1cccc(F)c1 | 9 | – |
| O=C(Nc1cccc(F)c1)Nc1ncccc1OCc1cccc(F)c1 | 34 | – |
| Cc1ccc(NC(=O)Nc2ncccc2OCc2cccc(Cl)c2)cc1 | 26 | percent protection against Aβ1-42 toxicity (Mus musculus [1]): 17%; Activity (HT-22): 108%; viability at 24 h, 5 µM [3]: 95%; Activity (Mus musculus [4]): 54% |
| O=C(Nc1cccc(F)c1)Nc1ncccc1OCc1ccc(Cl)cc1 | 15 | – |
| Cc1ccc(NC(=O)Nc2nccnc2OCc2cccc(F)c2)cc1 | 96 | – |
| O=C(Nc1ccc(C(F)(F)F)cc1)Nc1ncccc1OCc1cccc(F)c1 | 23 | – |
| O=C(Nc1ccc(Cl)c(Cl)c1)Nc1ncccc1OCc1cccc(F)c1 | 35 | – |
| Cc1ccc(NC(=O)Nc2ncccc2OCc2ccc(Cl)cc2)cc1 | 44 | – |

| Structure (SMILES) | Activity (Mus musculus [2]) [%] | further results |
| --- | --- | --- |
| O=C(Nc1ccc(Cl)c(Cl)c1)Nc1nccnc1OCc1cccc(F)c1 | 101 | – |
| O=C(Nc1ncccc1OCc1ccc(Cl)cc1)Nc1cccc2ccccc12 | 52 | – |
| O=C(Nc1ccc(C(F)(F)F)cc1)Nc1ncccc1OCc1ccc(Cl)cc1 | 91 | – |
| O=C(Nc1cccc(F)c1)Nc1ncccc1OCc1cccc(Cl)c1 | 13 | percent protection against Aβ1-42 toxicity (Mus musculus [1]): 38%; Activity (HT-22): 99%; viability at 24 h, 5 µM [3]: 91%; Activity (Mus musculus [4]): 69% |
| O=C(Nc1ncccc1OCc1cccc(Cl)c1)Nc1cccc2ccccc12 | 106 | – |
| O=C(Nc1ncccc1OCc1ccccc1Cl)Nc1cccc2ccccc12 | 77 | – |
| O=C(Nc1ccccc1F)Nc1ncccc1OCc1cccc(F)c1 | 23 | – |
| O=C(Nc1ccccc1F)Nc1ncccc1OCc1ccccc1 | 69 | – |
| O=C(Nc1cccc(F)c1)Nc1ncccc1OCc1ccccc1Cl | 32 | percent protection against Aβ1-42 toxicity (Mus musculus [1]): 14%; Activity (HT-22): 106%; viability at 24 h, 5 µM [3]: 86%; Activity (Mus musculus [4]): 78% |
| O=C(Nc1ccccc1)Nc1ncccc1OCc1cccc(F)c1 | 23 | – |
| O=C(Nc1cccc(F)c1)Nc1ncccc1OCc1ccccc1 | 13 | – |
| O=C(Nc1cccc(Cl)c1)Nc1ncccc1OCc1ccc(F)cc1 | 91 | – |
| O=C(Nc1ccc(C(F)(F)F)cc1)Nc1ncccc1OCc1cccc(Cl)c1 | 27 | – |
| O=C(Nc1cccc(Cl)c1)Nc1ncccc1OCc1ccc(Cl)cc1 | 46 | – |
| O=C(Nc1cccc(F)c1)Nc1ncccc1OCc1ccc(F)cc1 | 18 | – |
| O=C(Nc1ccccc1)Nc1ncccc1OCc1cccc(Cl)c1 | 14 | percent protection against Aβ1-42 toxicity (Mus musculus [1]): 31%; Activity (HT-22): 109%; viability at 24 h, 5 µM [3]: 98%; Activity (Mus musculus [4]): 90% |
| O=C(Nc1ccccc1F)Nc1ncccc1OCc1ccc(F)cc1 | 27 | – |
| O=C(Nc1ccc(Cl)c(Cl)c1)Nc1ncccc1OCc1ccc(Cl)cc1 | 47 | – |
| O=C(Nc1cccc(F)c1)Nc1nccnc1OCc1cccc(F)c1 | 98 | – |
| O=C(Nc1ccc(Cl)c(Cl)c1)Nc1ncccc1OCc1cccc(Cl)c1 | 10 | – |
| O=C(Nc1cccc(Cl)c1)Nc1ncccc1OCc1ccccc1Cl | 25 | percent protection against Aβ1-42 toxicity (Mus musculus [1]): 21%; Activity (HT-22): 124%; viability at 24 h, 5 µM [3]: 84%; Activity (Mus musculus [4]): 91% |
